Screening data from PubChem BioAssay.
HTRA1 inhibitor: HTRA1 serine protease inhibitors, primary screen, biochemical, fluorescence polarization, HTS | Q92743 | recombinant HTRA1, FP-rhodamine activity-based probe | inhibition, % at 5.96 µM | 0.5% of 340,000 active | AID 504803, 2011; in the data active = inhibition above about 36%
GASC-1 inh: inhibitors of GASC-1 histone demethylase, primary screen, biochemical, fluorescence, DELFIA europium. 0.069% of 330,000 active. GST-JMJD2C(1-420) H3K9me3 demethylation. AID 2099, 2009. inhibition, % at 2.35 µM. Lysine-specific demethylase 4C (Homo sapiens), Q9H3R0;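 active = more than half of a compound's replicate wells show inhibition beyond 50%, single wells judged on their own value; inconclusive = some, but no more than half, of replicates pass 50% inhibition; inactive = no replicate passes 50% inhibition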;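 note: signal counts dimethyl H3K9 product captured on neutravidin plate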
SIAE primary: human SIAE inhibitors, primary screen, biochemical, fluorescence polarization, FP-Rh probe, 1536-well HTS | inhibition, % at 9.66 µM | SIAE FP-Rh probe binding | 0.69% of 370,000 active | Sialate O-acetylesterase (Homo sapiens), Q9HAT2;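 active = inhibition above a cutoff: mean of compounds within the control limits plus 3 SD of those, cut at about 17% in these data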
mABHD4 FP: ABHD4 inhibitors, primary screen, biochemical, fluorescence polarization, mouse. purified mABHD4, FP-Rh probe fluorescence polarization. inhibition, % at 8.92 µM. 0.54% of 370,000 active. AID 720543, 2013;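 active = inhibition exceeding the mean over every tested compound plus 3 SD, cut at about 30% in these data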
Target sequence (Q8VD66 whole entry, looked up): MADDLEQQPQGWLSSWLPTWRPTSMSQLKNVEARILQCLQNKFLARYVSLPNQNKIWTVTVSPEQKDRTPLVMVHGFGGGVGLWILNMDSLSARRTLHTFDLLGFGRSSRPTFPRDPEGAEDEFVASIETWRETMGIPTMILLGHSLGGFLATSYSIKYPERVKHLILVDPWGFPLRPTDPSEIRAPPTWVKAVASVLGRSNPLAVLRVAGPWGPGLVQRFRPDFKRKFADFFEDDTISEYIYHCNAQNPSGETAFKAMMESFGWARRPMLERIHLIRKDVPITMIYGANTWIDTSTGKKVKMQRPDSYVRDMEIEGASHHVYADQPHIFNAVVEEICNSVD
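Test system: mouse ABHD4 enzyme, wild type. Reagent: FP-Rh fluorescent activity-based probe, added after compound pre-incubation. Timing: pre-incubation 45 min, probe exposure 60 min, at 25 °C. Technique: FP readout, ex 525 nm / em 598 nm. Benchmarks: high control S159A mutant with DMSO, low control median of compound wells.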
PRMT1 FP inh: PRMT1 methyltransferase inhibitors, primary screen, biochemical, fluorescence polarization | Protein arginine N-methyltransferase 1 (Homo sapiens), Q99873 | recombinant PRMT1, activity-based probe fluorescence polarization | inhibition, % at 2.79 µM | 1.3% of 370,000 active;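 active = inhibition above about 21% made by adding two undisclosed values, limit read from the data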
Numbers stand for hits; - = inactive; ? = inconclusive; . = no result given; ! = not active in a repeat. Compounds with a hit are over-represented: about 2.4% of the library has one in this group of screens.

SMILES | HTRA1 inhibitor | GASC-1 inh | SIAE primary | mABHD4 FP | PRMT1 FP inh
O=C(O)c1cc(O)c2c(c1)C(=O)c1cccc(O)c1C2=O | - | - | - | 98 | 32
COc1ccc2cc(Br)ccc2c1CC(=O)NCCCN1CCOCC1 | - | 56.6 | - | - | -
CCC1=C/C(=C/c2sc3ccccc3[n+]2CC)CC(C)(C)C1 | . | - | - | - | 37
C[C@H]1[C@H](c2ccccc2)Oc2cccc(N3CCCC3)c2S(=O)(=O)N1Cc1cccc(F)c1 | . | . | - | - | -
O=C(NC1CCCCN(Cc2cccc(C(F)(F)F)c2)C1=O)C1C2CC3CC(C2)CC1C3 (stereo not drawn) | . | . | - | - | -
Cc1nc2sc(C(=O)NCc3ccc4c(c3)OCO4)c(N)c2c(C)c1Cl | . | . | - | - | 22
Cn1c(=O)ccc2ccccc21 | . | . | - | - | -
CO[C@H]1CN(C)C(=O)c2cc(NC(=O)C3CCOCC3)ccc2OC[C@H](C)N(Cc2nccs2)C[C@H]1C | . | . | - | - | -
COc1ccc(Cn2cc(CN3[C@@H](CC(C)C)COc4ccc(Cl)cc4S3(=O)=O)nn2)cc1 | . | . | - | - | -
CC(=O)OCC1=C(C(=O)O)N2C(=O)C(NC(=O)Cn3nc(C(F)F)c(Cl)c3C)C2SC1 (stereo not drawn) | - | - | - | - | -
C=CCC[C@@H](CCCCC)OC(=O)/C=C/[C@H](O)[C@@H](O)C[C@H](O)CC=C | . | . | - | - | -
COC(=O)C1CN(Cc2ccc(OC)cc2)CCS(=O)(=O)N1Cc1cn(Cc2ccccc2)nn1 (stereo not drawn) | . | . | - | - | -
COc1ccc(Cn2c(C)nc3c(c2=O)c2nc4ccccc4nc2n3Cc2ccco2)cc1 | - | . | - | - | 40
N#Cc1c(-c2ccc(F)cc2)c(-c2ccc(F)cc2)nn(CCO)c1=O | - | . | - | - | -
C=Cc1ccc(C(=O)Nc2nnc(-c3cccnc3)s2)cc1 | . | . | - | - | -
COc1ccc(O)c(/C=C2/SC(=S)N(Cc3ccccc3)C2=O)c1 | - | - | - | - | 23
CCOc1cc(NC(=S)NCCOC)c(OCC)cc1NC(=O)c1cccs1 | . | 69 | - | - | -
COc1ccc(OC)c(CN2CCN(C(=O)c3ccc(S(=O)(=O)N4CCCCCC4)cc3)CC2)c1 | - | . | - | - | -
COC(=O)c1cn(C(=O)c2ccc3c(c2)OCO3)c2ccccc12 | - | . | - | - | -
Cc1ccc(C)c(N2CCN(C(=O)c3cc4sccc4n3C)CC2)c1 | - | - | - | - | 22
Cn1c(N)c(C(=O)COC(=O)c2cc(-c3ccco3)nc3ccccc23)c(=O)n(C)c1=O | - | - | - | - | 22
Oc1c(Br)cc(C=Nc2ccc3nc(-c4ccccc4)[nH]c3c2)c(O)c1Br | . | - | 17.8 | 30.9 | -
O=C(NCCO)c1ccc2nc(-c3ccco3)c(-c3ccco3)nc2c1 | - | - | 20 | 42 | 65
CCCc1c(-c2ccc(F)cc2)ncn1Cc1ccccc1OC | . | . | - | - | -
COC(=O)C1=C(C)NC(C)=C(C(=O)OC)C1c1cn(-c2ccccc2)nc1-c1ccco1 | - | - | - | - | 30.7
SMILES | HTRA1 inhibitor | GASC-1 inh | SIAE primary | mABHD4 FP | PRMT1 FP inh
COc1ccccc1-n1ccnc(SCC(=O)NCCc2ccccc2)c1=O | - | - | - | - | 23
CC(=O)Nc1nc2ncccn2c1-c1ccc(F)c(F)c1 | . | . | - | - | -
CC(C)(C)NC(=O)C(c1ccc(-c2ccccc2)cc1)n1c(=O)c(-c2ccco2)nc2ccccc21 (stereo not drawn) | . | . | - | - | -
N#CC(c1ccc(Cl)cc1)c1ccc2c(C(F)(F)F)cc(C(F)(F)F)nc2n1 (stereo not drawn) | - | - | 23 | - | -
Cc1ccc(Cc2c(-c3ccc(Cl)cc3)nc3ccc(Br)cn23)cc1 | - | . | - | - | -
Cc1nc2ccc(C(=O)N/N=C/c3cc([N+](=O)[O-])ccc3O)cc2[nH]1 | - | 58 | - | - | -
CN1C2=NC(c3ccc4ccccc4c3)CC(=O)N2/C(=C\c2ccccc2)C1c1ccccc1C(F)(F)F (stereo not drawn) | . | . | - | - | -
COCCN(C(=S)Nc1ccc(OC)c(Cl)c1)C1CCN(C(C)C)CC1 | - | - | - | - | -
COc1ccc(CN(C)C(=O)C2CCCN(c3nc4ccccc4o3)C2)cc1 (stereo not drawn) | . | . | - | - | -
Cc1ccsc1C(=O)OCc1nc2ccccc2c(=O)[nH]1 | - | 103 | - | - | -
Cc1sc(N)c(C(=O)c2ccccc2)c1C | . | - | - | - | 41
O=C(Sc1n[nH]c(=O)[nH]c1=O)c1ccccc1 | - | . | - | - | 88
O=C(CSc1nc2ccccc2c(=O)[nH]1)NC1CCCCC1 | . | . | - | - | -
Cc1[nH]c2ccccc2c1/C=N/Nc1cccc(C(=O)O)c1 | - | - | - | 34 | -
CN1C[C@H](C(=O)N[C@]2(C)O[C@@]3(O)[C@@H]4CCCN4C(=O)[C@H](Cc4ccccc4)N3C2=O)CC2c3cccc4[nH]cc(c34)C[C@H]21 (stereo partly drawn) | - | . | 21! | - | -
O=C(/C=C/c1ccco1)Nc1ccccc1C(=O)O | . | - | - | - | -
CCOn1c(=O)c(-c2cccs2)[n+]([O-])c2ccccc21 | - | - | - | - | -
Cn1ncc2c(c(SCc3ccc(Cl)cc3Cl)nn2C)c1=O | - | - | - | - | 22
Cc1ccc(NC(=O)CSCc2ccco2)cc1 | - | - | - | - | -
O=C1/C(=C\c2ccco2)CCC/C1=C\c1ccco1 | - | - | - | - | 22
O=C(/C=C\c1ccco1)NC(=S)Nc1ccccc1O | - | - | - | - | -
CCCS(=O)(=O)NC(=O)C1(C)CCCN(C(=O)CSc2ccccc2)C1 (stereo not drawn) | . | . | - | - | -
CCCC1CCC2(CC1)CCC2OC(=S)Nc1ccccc1Br (stereo not drawn) | . | . | - | - | -
Cn1c(=O)cc(OCCCC(=O)Nc2cc(-c3cn[nH]c3)ccn2)c2ccccc21 | . | . | - | - | -
CNC(=O)C1CCC(=O)N1Cc1c[nH]c2ccccc12 (stereo not drawn) | . | . | - | - | -
Cc1cc(N2C(=O)C(=O)/C(=C(/O)c3ccc(F)cc3)C2c2cccc(Br)c2)no1 (stereo not drawn) | - | 56 | - | - | -
CCOC(=O)N1CCC(c2nc3ccccc3[nH]2)CC1 | - | 53 | - | - | -
CCCC[C@H]1C2CC(OC(=O)Nc3ccc(C)cc3)C(C2)[C@H]2CCCCN21 (stereo partly drawn) | . | . | - | - | -
COC(=O)[C@]12C[C@H](CC(=O)NCc3ccc(C)o3)C(=O)N(CCc3ccc(OC)c(OC)c3)C1=C[C@H](COCc1ccccc1)O[C@@H]2C | . | . | - | - | -
